Test results as given in ChEMBL document CHEMBL4414560, “Goniolanceolatins A-H, Cytotoxic Bis-styryllactones from Goniothalamus lanceolatus” (J Nat Prod, 2019).
pIC50: −log10 of the molar value.

Legend:
Calu-1 = assay: Cytotoxicity against human Calu1 cells assessed as reduction in cell viability incubated fpr 72 hrs by celltiter-glo luminescent cell viability assay; assay type: functional, cell-based; conditions: Calu-1, 72 h
Outline: (§1)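 Cell lines from ATCC, grown in RPMI-1640 with 10% FBS, 100 IU/mL penicillin and 100 μg/mL streptomycin at 37 °C, 5% CO2. Seeded for 24 h, then exposed to compound for 72 h. Viability read by CellTiter-Glo luminescence. IC50 is the concentration killing 50% of cells, reported as mean ± S.D. of at least three independent experiments. Cisplatin-treated cells served for validation.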

SW48 = assay: Cytotoxicity against human SW48 cells assessed as reduction in cell viability incubated fpr 72 hrs by celltiter-glo luminescent cell viability assay; assay type: functional, cell-based; conditions: SW48, 72 h; outline: as §1
NCI-H1299 = assay: Cytotoxicity against human NCI-H1299 cells assessed as reduction in cell viability incubated fpr 72 hrs by celltiter-glo luminescent cell viability assay; assay type: functional, cell-based; conditions: NCI-H1299, 72 h
Outline: (§2)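 Lung cancer lines received as gifts from the National Cancer Institute, Selangor, Malaysia, incubated at 37 °C, 5% CO2. Cells plated for 24 h, then drug-exposed for 72 h. Luminescent CellTiter-Glo viability read-out. IC50 is the concentration killing 50% of cells, reported as mean ± S.D. from at least three independent experiments. Cisplatin-treated cells used for validation.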

NCI-H23 = assay: Cytotoxicity against human NCI-H23 cells assessed as reduction in cell viability incubated fpr 72 hrs by celltiter-glo luminescent cell viability assay; assay type: functional, cell-based; conditions: NCI-H23, 72 h; outline: as §2
HCT-116 = assay: Cytotoxicity against human HCT116 cells assessed as reduction in cell viability incubated fpr 72 hrs by celltiter-glo luminescent cell viability assay; assay type: functional, cell-based; conditions: HCT-116, 72 h; outline: as §1
HCC 2998 = assay: Cytotoxicity against human HCC2998 cells assessed as reduction in cell viability incubated fpr 72 hrs by celltiter-glo luminescent cell viability assay; assay type: functional, cell-based; conditions: HCC 2998, 72 h; outline: as §1
Caco-2 = assay: Cytotoxicity against human Caco2 cells assessed as reduction in cell viability incubated fpr 72 hrs by celltiter-glo luminescent cell viability assay; assay type: functional, cell-based; conditions: Caco-2, 72 h; outline: as §1
CCD-841CoN = assay: Cytotoxicity against human CCD-841-CoN cells assessed as reduction in cell viability incubated fpr 72 hrs by celltiter-glo luminescent cell viability assay; assay type: cell-based
Outline: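 Noncancerous colorectal CCD 841 CoN cells kept in DMEM with 20% FBS, 100 IU/mL penicillin and 100 μg/mL streptomycin at 37 °C, 5% CO2. Plated 24 h, then treated 72 h. Viability by CellTiter-Glo luminescence. IC50 is the 50%-kill concentration, given as mean ± S.D. from at least three independent experiments. Cisplatin used for validation.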

MRC5 = assay: Cytotoxicity against human MRC5 cells assessed as reduction in cell viability incubated fpr 72 hrs by celltiter-glo luminescent cell viability assay; assay type: cell-based; conditions: MRC5, 72 h; outline: as §1
A549 = assay: Cytotoxicity against human A549 cells assessed as reduction in cell viability incubated fpr 72 hrs by celltiter-glo luminescent cell viability assay; assay type: functional, cell-based; conditions: A549, 72 h; outline: as §1

CC(=O)O[C@@H](c1ccccc1)[C@@H](O[C@@H]1[C@@H]2C[C@@H](CC(=O)O2)O[C@H]1c1ccccc1)[C@@H]1CC=CC(=O)O1
pIC50 (Calu-1): < 5.00 | pIC50 (SW48): < 5.00 | pIC50 (NCI-H1299): < 5.00 | pIC50 (NCI-H23): 5.03 | pIC50 (HCT-116): 5.02 | pIC50 (HCC 2998): < 5.00 | pIC50 (Caco-2): < 5.00 | pIC50 (CCD-841CoN): < 4.00 | pIC50 (MRC5): < 4.00 | pIC50 (A549): < 5.00

O=C1C=CC[C@@H]([C@H](O)[C@H](O[C@@H](c2ccccc2)[C@@H](O)[C@@H]2CC=CC(=O)O2)c2ccccc2)O1
pIC50 (Calu-1): 5.27 | pIC50 (SW48): 5.39 | pIC50 (NCI-H1299): 5.15 | pIC50 (NCI-H23): 5.49 | pIC50 (HCT-116): 5.23 | pIC50 (HCC 2998): 5.54 | pIC50 (Caco-2): < 5.00 | pIC50 (CCD-841CoN): < 4.00 | pIC50 (MRC5): < 4.00 | pIC50 (A549): 5.11

O=C1C=CC[C@@H]([C@H](O)[C@@H](O[C@H]([C@@H]2CC=CC(=O)O2)[C@@H](O)c2ccccc2)c2ccccc2)O1
pIC50 (Calu-1): 5.12 | pIC50 (SW48): 5.26 | pIC50 (NCI-H1299): 5.02 | pIC50 (NCI-H23): 5.28 | pIC50 (HCT-116): 5.10 | pIC50 (HCC 2998): < 5.00 | pIC50 (Caco-2): < 5.00 | pIC50 (CCD-841CoN): < 4.00 | pIC50 (MRC5): < 4.00 | pIC50 (A549): < 5.00

CC(=O)O[C@@H]([C@@H]1CC=CC(=O)O1)[C@H](O[C@@H](c1ccccc1)[C@@H](O)[C@@H]1CC=CC(=O)O1)c1ccccc1
pIC50 (Calu-1): 5.66 | pIC50 (SW48): 5.39 | pIC50 (NCI-H1299): 5.34 | pIC50 (NCI-H23): 5.59 | pIC50 (HCT-116): 5.39 | pIC50 (HCC 2998): < 5.00 | pIC50 (Caco-2): 5.15 | pIC50 (CCD-841CoN): < 4.00 | pIC50 (MRC5): < 4.00 | pIC50 (A549): 5.19
